Experimental data as given in ChEMBL document CHEMBL1147364, “An antifungal bibenzyl from the New Zealand liverwort, Plagiochila stephensoniana. Bioactivity-directed isolation, synthesis, and analysis” (J Nat Prod, 1993).
Converted amounts (≈) assume the structure as drawn. The source made the active and inactive calls. The calls are words filed in the database; no cut-off is given here.

Tests used:
P388 = assay: Cytotoxicity against mouse P388 cells after 72 hrs by MTT assay; type: functional, cell-based; details: P388, 72 h
How it was run: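 P-388 murine leukemia cells incubated 72 h with a 2-fold dilution series of sample. Growth read by MTT tetrazolium staining absorbance. IC50 (µg/ml) is the concentration reducing growth to 50% of a solvent control.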

Human alphaherpesvirus 1 = assay: Antiviral activity against Herpes simplex virus type 1 ATCC VR 733 infected in african green monkey BSC cells assessed as inhibition of virus-induced cytopathic effect; type: functional, organism-based
How it was run: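 Sample dried onto 6-mm filter paper disks placed directly on BSC-1 (African green monkey kidney) cell monolayers, which were infected with HSV type 1 (ATCC VR 733). After 24 h incubation, examined by inverted microscope. Zone of viral and/or cytotoxic inhibition around the disk recorded.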

Poliovirus 1 = assay: Antiviral activity against Poliovirus type 1 infected in african green monkey BSC cells assessed as inhibition of virus-induced cytopathic effect; type: functional, organism-based
How it was run: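 Sample is dried onto 6-mm filter-paper disks and placed directly on BSC-1 (African green monkey kidney) cell monolayers. Cells are infected with Polio Type I (Pfizer vaccine strain) and incubated 24 h. Wells are examined by inverted microscope for a zone of viral and/or cytotoxic inhibition around the disk. Cytotoxicity is scored as zone size (+, ++, +++, whole well).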

Gloeophyllum trabeum = assay: Antifungal activity against Gloeophyllum trabeum; type: functional, organism-based
Postia placenta = assay: Antifungal activity against Poria placenta; type: functional, organism-based; details: Rhodonia placenta
Escherichia coli [1] = assay: Antibacterial activity against Escherichia coli at 60 ug/disk by disk diffusion assay; type: functional, organism-based
How it was run: (§1)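 Sample solution dried onto 6-mm filter paper disks at the stated loading. Disks placed on agar plates seeded with the test organism, then incubated. Read-out is the width of the inhibition zone around the disk, in mm.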

Amorphotheca resinae [2] = assay: Antifungal activity against Cladosporium resinae 10100 at 60 ug/disk by disk diffusion assay; type: functional; details: for zone of inhibition at 60 µg/disc: read-out: IZ; how it was run: as §1
Bacillus subtilis [3] = assay: Antibacterial activity against Bacillus subtilis at 2.4 ug/disk by disk diffusion assay; type: functional, organism-based; how it was run: as §1
Bacillus subtilis [4] = assay: Antibacterial activity against Bacillus subtilis at 12 ug/disk by disk diffusion assay; type: functional; details: read-out: IZ; how it was run: as §1
Bacillus subtilis [5] = assay: Antibacterial activity against Bacillus subtilis at 60 ug/disk by disk diffusion assay; type: functional; details: for zone of inhibition at 60 µg/disc: read-out: IZ; how it was run: as §1
Bacillus subtilis [6] = assay: Antibacterial activity against Bacillus subtilis at 300 ug/disk by disk diffusion assay; type: functional; details: for zone of inhibition at 300 µg/disc: read-out: IZ; how it was run: as §1
Candida albicans [7] = assay: Antifungal activity against Candida albicans 10261 at 2.4 ug/disk by disk diffusion assay; type: functional, organism-based; how it was run: as §1
Candida albicans [8] = assay: Antifungal activity against Candida albicans 10261 at 12 ug/disk by disk diffusion assay; type: functional; details: for zone of inhibition at 12 µg/disc: read-out: IZ; how it was run: as §1
Candida albicans [9] = assay: Antifungal activity against Candida albicans 10261 at 60 ug/disk by disk diffusion assay; type: functional; details: for zone of inhibition at 60 µg/disc: read-out: IZ; how it was run: as §1
Candida albicans [10] = assay: Antifungal activity against Candida albicans 10261 at 300 ug/disk by disk diffusion assay; type: functional; details: for zone of inhibition at 300 µg/disc: read-out: IZ; how it was run: as §1
[11] = system: Trichophyton mentagrophytes; assay: Antifungal activity against Trichophyton mentagrophytes 10100 at 2.4 ug/disk by disk diffusion assay; type: functional; details: for zone of inhibition at 2.4 µg/disc: read-out: IZ; how it was run: as §1
[12] = system: Trichophyton mentagrophytes; assay: Antifungal activity against Trichophyton mentagrophytes 10100 at 12 ug/disk by disk diffusion assay; type: functional; details: read-out: IZ; how it was run: as §1
[13] = system: Trichophyton mentagrophytes; assay: Antifungal activity against Trichophyton mentagrophytes 10100 at 60 ug/disk by disk diffusion assay; type: functional; details: for zone of inhibition at 60 µg/disc: read-out: IZ; how it was run: as §1
[14] = system: Trichophyton mentagrophytes; assay: Antifungal activity against Trichophyton mentagrophytes 10100 at 300 ug/disk by disk diffusion assay; type: functional; details: for zone of inhibition at 300 µg/disc: read-out: IZ; how it was run: as §1
Candida albicans [15] = assay: Antifungal activity against Candida albicans 10261 by tube assay method; type: functional
How it was run: (§2)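 MIC by standard tube dilution assay. Minimum fungicidal concentration is also reported in µg/ml.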

[16] = system: Trichophyton mentagrophytes; assay: Antifungal activity against Trichophyton mentagrophytes 10100 by tube assay method; type: functional; how it was run: as §2
Pseudomonas aeruginosa = assay: […] aeruginosa at 60 ug/disk by disk diffusion assay; type: functional, organism-based; how it was run: as §1
Escherichia coli [17] = assay: Antibacterial activity against Escherichia coli at 10 ug/disk by disk diffusion assay; type: functional, organism-based
How it was run: (§3)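 Sample solution dried onto 6-mm filter-paper disks, which are laid on seeded agar Petri dishes and incubated.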

Amorphotheca resinae [18] = assay: Antifungal activity against Cladosporium resinae 10100 at 100 units/disk by disk diffusion assay; type: functional, organism-based; how it was run: as §3
[19] = system: Trichophyton mentagrophytes; assay: Antifungal activity against Trichophyton mentagrophytes 10100 at 100 units/disk by disk diffusion assay; type: functional, organism-based; how it was run: as §3
[20] = Cytotoxicity against african green monkey BSC cells at 60 ug/mL after 24 hrs; type: cell-based; details: chlorocebus aethiops
How it was run: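 Sample on 6-mm filter paper disks placed directly on BSC-1 monkey kidney cells, incubated 24 h, examined by inverted microscope. Cytotoxic zone scored as +, ++, +++ or whole well.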

Amorphotheca resinae [21] = assay: Antifungal activity against Cladosporium resinae 10100 at 300 ug/disk by disk diffusion assay; type: functional, organism-based; how it was run: as §1
Bacillus subtilis [22] = assay: Antibacterial activity against Bacillus subtilis at 30 ug/disk by disk diffusion assay; type: functional; details: read-out: IZ; how it was run: as §1

| Compound | IC50 (P388) | Activity (Escherichia coli [1]) | zone of inhibition at 60 µg/disc [13] | MFC (Candida albicans [15]) | MIC (Candida albicans [15]) | MFC [16] | MIC [16] | Activity [20] | Activity (Amorphotheca resinae [21]) | Activity (Amorphotheca resinae [2]) | Activity (Bacillus subtilis [5]) | Activity (Bacillus subtilis [6]) | Activity (Candida albicans [9]) | Activity (Candida albicans [10]) | Activity [13] | Activity [14] | other results |
| --- | --- | --- | --- | --- | --- | --- | --- | --- | --- | --- | --- | --- | --- | --- | --- | --- | --- |
| CO[C@@]12[C@H](COC(N)=O)C3=C(C(=O)C(C)=C(N)C3=O)N1C[C@@H]1N[C@@H]12 [MITOMYCIN] | 0.02 µg/mL (≈ 0.0598 µM) |  |  |  |  |  |  |  |  |  |  |  |  |  |  |  |  |
| COc1cccc(CCc2ccc(O)cc2)c1 | > 25 µg/mL | inactive | 7 mm | 125 µg/mL (≈ 548 µM) | 125 µg/mL (≈ 548 µM) | 62.5 µg/mL (≈ 274 µM) | 62.5 µg/mL (≈ 274 µM) |  |  |  |  |  |  |  |  |  | Activity (Human alphaherpesvirus 1): inactive; Activity (Poliovirus 1): inactive; IC50 (Gloeophyllum trabeum): 87 µg/mL (≈ 381 µM); IC50 (Postia placenta): 11 µg/mL (≈ 48.2 µM); zone of inhibition at 60 µg/disc (Amorphotheca resinae [2]): 2 mm; Activity (Bacillus subtilis [3]): inactive; zone of inhibition at 12 µg/disc (Bacillus subtilis [4]): 3 mm; zone of inhibition at 60 µg/disc (Bacillus subtilis [5]): 5 mm; zone of inhibition at 300 µg/disc (Bacillus subtilis [6]): 5 mm; Activity (Candida albicans [7]): inactive; zone of inhibition at 12 µg/disc (Candida albicans [8]): 2 mm; zone of inhibition at 60 µg/disc (Candida albicans [9]): 10 mm; zone of inhibition at 300 µg/disc (Candida albicans [10]): 10 mm; Activity [11]: inactive; zone of inhibition at 12 µg/disc [12]: 7 mm; zone of inhibition at 300 µg/disc [14]: 7 mm; Activity (Pseudomonas aeruginosa): inactive |
| GENTAMICIN |  |  |  |  |  |  |  |  |  |  |  |  |  |  |  |  | inhibition zone (IZ) (Escherichia coli [17]): 8 mm |
| NYSTATIN |  |  |  | 31.2 µg/mL | 31.2 µg/mL | 62.5 µg/mL | 62.5 µg/mL |  |  |  |  |  |  |  |  |  | inhibition zone (IZ) (Amorphotheca resinae [18]): 10 mm; inhibition zone (IZ) [19]: 8 mm |
| COc1cccc(/C=C\c2ccc(O[Si](C)(C)C(C)(C)C)cc2)c1 |  | inactive |  |  |  |  |  | Not Active | inactive | inactive | inactive | inactive | inactive | inactive | inactive | inactive |  |
| O=C(N[C@H](CO)[C@H](O)c1ccc([N+](=O)[O-])cc1)C(Cl)Cl [CHLORAMPHENICOL] |  |  |  |  |  |  |  |  |  |  |  |  |  |  |  |  | zone of inhibition at 30 µg/disc (Bacillus subtilis [22]): 12 mm |
| COc1ccc(CCc2cccc(OC)c2)cc1 |  | inactive |  |  |  |  |  | Not Active |  | inactive | inactive | inactive | inactive | inactive | inactive | inactive |  |
| COc1cccc(CCc2ccc(O[Si](C)(C)C(C)(C)C)cc2)c1 | > 25 µg/mL | inactive |  | > 1000 µg/mL | > 1000 µg/mL | > 1000 µg/mL | > 1000 µg/mL | Not Active | inactive | inactive | inactive | inactive | inactive | inactive | inactive | inactive |  |
| C(=C\c1ccccc1)/c1ccccc1 |  | inactive |  |  |  |  |  |  | inactive | inactive | inactive | inactive | inactive | inactive | inactive | inactive |  |
| Cc1cccc(O)c1 [METACRESOL] |  | inactive | 2 mm |  |  |  |  | Not Active |  | inactive | inactive | inactive | inactive | inactive |  | inactive |  |
| COc1cccc(/C=C/c2ccc(O)cc2)c1 [(E)-5-METHOXY-4'-STILBENOL] | 9.9 µg/mL (≈ 43.8 µM) | inactive | 6 mm | 125 µg/mL (≈ 552 µM) | 31.2 µg/mL (≈ 138 µM) | 31.2 µg/mL (≈ 138 µM) | 31.2 µg/mL (≈ 138 µM) |  |  |  |  |  |  |  |  |  | zone of inhibition at 60 µg/disc (Amorphotheca resinae [2]): 2 mm; Activity (Bacillus subtilis [3]): inactive; zone of inhibition at 12 µg/disc (Bacillus subtilis [4]): 2 mm; zone of inhibition at 60 µg/disc (Bacillus subtilis [5]): 4 mm; zone of inhibition at 300 µg/disc (Bacillus subtilis [6]): 6 mm; Activity (Candida albicans [7]): inactive; Activity (Candida albicans [8]): inactive; zone of inhibition at 60 µg/disc (Candida albicans [9]): 2 mm; zone of inhibition at 300 µg/disc (Candida albicans [10]): 7 mm; zone of inhibition at 2.4 µg/disc [11]: 2 mm; zone of inhibition at 12 µg/disc [12]: 8 mm; zone of inhibition at 300 µg/disc [14]: 10 mm |
| COc1cccc(/C=C/c2ccc(O[Si](C)(C)C(C)(C)C)cc2)c1 |  | inactive |  |  |  |  |  | Not Active | inactive | inactive | inactive | inactive | inactive | inactive | inactive | inactive |  |
| COc1cccc(/C=C\c2ccc(O)cc2)c1 | 16.3 µg/mL (≈ 72 µM) |  | 10 mm | 62.5 µg/mL (≈ 276 µM) | 31.2 µg/mL (≈ 138 µM) | 15.6 µg/mL (≈ 69 µM) | 12.6 µg/mL (≈ 55.8 µM) |  |  |  |  |  |  |  |  |  | zone of inhibition at 60 µg/disc (Amorphotheca resinae [2]): 3 mm; Activity (Bacillus subtilis [3]): inactive; zone of inhibition at 12 µg/disc (Bacillus subtilis [4]): 4 mm; zone of inhibition at 60 µg/disc (Bacillus subtilis [5]): 9 mm; zone of inhibition at 300 µg/disc (Bacillus subtilis [6]): 9 mm; Activity (Candida albicans [7]): inactive; zone of inhibition at 12 µg/disc (Candida albicans [8]): 2 mm; zone of inhibition at 60 µg/disc (Candida albicans [9]): 7 mm; zone of inhibition at 300 µg/disc (Candida albicans [10]): 7 mm; zone of inhibition at 2.4 µg/disc [11]: 5 mm; zone of inhibition at 12 µg/disc [12]: 7 mm; zone of inhibition at 300 µg/disc [14]: 10 mm |
